This note sets out measurements from the RNAGym collection of RNA variant scans (doi:10.1101/gad.245936.114).

B1: tRNA (parent)
chain: CUCUCGGUAGCCAAGUUGGUUUAAGGCGCAAGACUUUAAUUUAUCACUACGAAAUCUUGAGAUCGGGCGUUCGACUCGCCCCCGGGAGAUUUUUUCCUCGAGCAA

Variants at the floor of the assay were thinned out. A value given as a limit tells only on which side of the number the result lay.

In the data set the parent is B1. The experiment in a line: nonsense suppression (GFP-seq) (ratio to wild type); higher = more function; SUP4oc tRNA, yeast GFP reporter sort-seq. An outline of the steps: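 Raffinose/galactose medium with 80 mg/L adenine was used to grow yeast carrying genome-integrated tRNA variants (~3% random-mutation library), RFP, and a galactose-driven GFP ochre reporter. Cells went into GFP/RFP bins, which were Illumina-sequenced, and variants with ≥100 reads and ≥30 cells were scored. Nonsense suppression (GFPSEQ) is the per-bin median GFP/RFP weighted by estimated cell share and expressed relative to the unmutated parent tRNA.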
As to A74G G78C G86C, the nonsense suppression is no more than 0.026.

As for G66C G69C G73C G84C, the nonsense suppression was no more than 0.026. Next, C80U G85A: 0.733. Next, C80U A87U: 0.035. Regarding G67C C83A, the nonsense suppression is no more than 0.026.

Take C72U G85U: the nonsense suppression stood at 0.0294.

In the case of C83U, the nonsense suppression is 0.535. As for G78A C79G, the figure is 0.0629; as for G73A A87U, 0.0409; as for G78C G84U, 0.0271. Take C68U G85C: the nonsense suppression was no more than 0.026. On to C80U G88A, for which the nonsense suppression is 0.0263.

As for C82U G85A, the nonsense suppression stood at 0.99. Turning to G84A G86U, the nonsense suppression was no more than 0.026. Next, C79G C82G: no more than 0.026. Next, G66A G78A: 0.0402. As for G85A, the figure is 0.982; as for G85C, 0.163; as for G85U, 1.12. For the variant C72U C81A, the nonsense suppression is no more than 0.026. With G73A U76A, the nonsense suppression worked out at 0.0803. As for G73A U76C, the figure is 0.682; as for G66A C72G, no more than 0.026.

As to G67U C79G, the nonsense suppression was 0.768. With A74C C79U, the nonsense suppression was 0.037.

In the case of A74C C81U, the nonsense suppression was no more than 0.026. As for G66C G85A, the figure is no more than 0.026; as for U70G C75U, no more than 0.026. As for G84A A87G, the nonsense suppression was 0.157. As for C82A G85U, the figure is 0.0445; as for G67A A74U, 0.0276. As for G67A U71C A89C, the figure is no more than 0.026. Next, C81A G85U: no more than 0.026; U76C G78A: 0.0382; U76C G78U: 0.0507. With U76C G78C, the nonsense suppression came to 0.118.

On to C80U G84A, for which the nonsense suppression came out at 0.125. Consider G78C G85U, for which the nonsense suppression came out at 0.232. In the case of G85A A87G, the nonsense suppression is 1.18.

On to G85A A87U, for which the nonsense suppression was 0.19. Consider G73U C81U, for which the nonsense suppression stood at 0.0263.

In the case of U70A C80G, the nonsense suppression was no more than 0.026.

In the case of U70A C80U, the nonsense suppression is no more than 0.026. Take A74U C79U: the nonsense suppression came to 0.0357. As for C79U G86C, the figure is 0.0687. On to G78C A89U, for which the nonsense suppression is no more than 0.026.

With C80G G84A, the nonsense suppression was no more than 0.026.

Consider G66U C68A G86A, for which the nonsense suppression was no more than 0.026. As for C68U U71C, the figure is 0.0274; as for A74G G78U, 0.0279; as for A74G G78C, 0.0343. As for C68U C83G, the figure is no more than 0.026; as for G78A G86A G88C, no more than 0.026; as for C68U, 1.05.

For U76A C79G, the nonsense suppression is no more than 0.026. Next, U76A C79A: no more than 0.026; C82A G84U: no more than 0.026. As for G66A G67A G86C, the figure is no more than 0.026; as for C72U G73C C79G, no more than 0.026.

U76A C80U: the nonsense suppression amounted to 0.0419. As for G73A G84C, the nonsense suppression was determined as 0.361. As for G73A G84A, the figure is 0.191; as for A87G, 1.16. As for G84C G85C, the nonsense suppression was 0.0289. Take A74G G84C: the nonsense suppression is no more than 0.026. Take U71G A89U: the nonsense suppression was no more than 0.026. On to C81U, for which the nonsense suppression is 1.16. G73A A89C: the nonsense suppression was 0.0768.

With G85C A89C, the nonsense suppression is no more than 0.026. Next, C72U C80A A87C: 0.714. Next, C83U A87G: 0.0621; C83U A87U: no more than 0.026. As for C77U C83A, the figure is no more than 0.026; as for U76C A87G, 0.932. For the variant A74C U76C G86A A89G, the nonsense suppression is no more than 0.026. As for C68A C77A, the nonsense suppression was no more than 0.026. As for C81U G84A, the figure is 0.0642; as for C81U G84U, 0.065; as for C75G G78C C83A, no more than 0.026. Next, C75G G78C: 0.361. As for U71G C72U, the figure is no more than 0.026; as for G66C G78A, 0.0452. As for C75A G78A, the nonsense suppression is 0.698.

Consider C75A G78C, for which the nonsense suppression stood at 1. Next, G85A G88C: no more than 0.026; A74G C75A G86C: no more than 0.026; G67C C79G: 1.03. Consider G69A C82G, for which the nonsense suppression is no more than 0.026.

On to G84A G88U, for which the nonsense suppression is no more than 0.026. As to G66C C82U, the nonsense suppression is no more than 0.026.

With G78U, the nonsense suppression was found to be 0.63. G78A: the nonsense suppression came out at 0.775.

In the case of G78C, the nonsense suppression worked out at 0.202. Next, G69C G88U: no more than 0.026; U71C C77G G84A: no more than 0.026.

As for G78A G88C, the nonsense suppression worked out at 0.0845. Turning to G78U C83A, the nonsense suppression came to 0.0425. On to G88C, for which the nonsense suppression was found to be 0.028. As for G78A G85U, the figure is 0.0673; as for G73A C79U, 0.207. Next, G67A U76G G78A: no more than 0.026; G78A A87U: 0.032.

For the variant G78A A87C, the nonsense suppression was 0.032.

G78A A87G: the nonsense suppression was 0.294. As for C75A G85A, the figure is 1.05. As for G66U C79A, the figure is no more than 0.026; as for C82A A87U, no more than 0.026; as for C80A C82U, no more than 0.026. Next, A74U G78A: 0.0557. G66U C75A: the nonsense suppression worked out at 0.704. G67C C81A: the nonsense suppression was no more than 0.026.

As for G88U A89G, the nonsense suppression was no more than 0.026. Regarding G88U A89C, the nonsense suppression was no more than 0.026. Next, G67A U76A G85U: no more than 0.026. For G78U G84A, the nonsense suppression was 0.0428.

As for C75A C80U, the nonsense suppression came to 1.01.

On to C75A C80G, for which the nonsense suppression is no more than 0.026. With C68G U70C, the nonsense suppression was no more than 0.026. As for G69C C77G, the figure is no more than 0.026. U76A: the nonsense suppression is no more than 0.026. For the variant U76C, the nonsense suppression stood at 1. With G86U, the nonsense suppression was no more than 0.026.

G86C: the nonsense suppression is no more than 0.026.

Turning to G73A G85U, the nonsense suppression was determined as 0.285. As for G73A G85A, the figure is 1.03; as for C81U G88U, 0.0501; as for U70A C83U, 0.0439. Turning to G69U C72G, the nonsense suppression was no more than 0.026. As to C75U U76G, the nonsense suppression was 0.172.

As for G67A C80U, the nonsense suppression was 0.0261. For the variant C80A G86A, the nonsense suppression was no more than 0.026. As for G78A C83A, the figure is no more than 0.026. As for G78A C83U, the figure is 0.0266. On to C72G G73A, for which the nonsense suppression worked out at 0.0319. Take U70G C82G: the nonsense suppression is no more than 0.026. As for C83U G84U, the figure is 0.027.

With U71G C77A C79U A87U, the nonsense suppression was no more than 0.026.

Regarding A74G C81G, the nonsense suppression was no more than 0.026.

In the case of C79A C83A, the nonsense suppression is no more than 0.026. For C79U, the nonsense suppression turned out to be 0.879. Next, G85U G88A: 0.0446; G78U G85C: 0.0488; C75A C82A: 0.217. Next, C81U A87G: 0.239; C75A A87G: 0.839. On to G86C A87G, for which the nonsense suppression was 0.0881.

On to G67A G78U, for which the nonsense suppression turned out to be 0.0411. Next, G67A C75A C79A: 0.203. As for U76C C81U, the figure is 0.0575; as for U76A A87G, 0.0534. As for G67A C75G, the figure is 0.194; as for G78U C82U, 0.105.

On to C81G G88A, for which the nonsense suppression is no more than 0.026.

Turning to C80U, the nonsense suppression was determined as 0.697.

In the case of U71C C72G, the nonsense suppression was no more than 0.026.

In the case of C81A A87U, the nonsense suppression is no more than 0.026. Next, C75U G78A: 0.9; C75U G78C: 1.14; G69C A89G: no more than 0.026. As for G67C U70G, the figure is no more than 0.026; as for G69U U71G, no more than 0.026; as for G86U A87U, no more than 0.026.

For G67A G85U, the nonsense suppression came to 0.0862.

For U70A U76G, the nonsense suppression amounted to 0.183. As for G78A C82G, the nonsense suppression was 0.0423. With G78A C82A, the nonsense suppression stood at 0.0338. Turning to G69U G86C, the nonsense suppression was 0.17. As to G78A C81G, the nonsense suppression worked out at 0.0732. G67A: the nonsense suppression turned out to be 0.188. Consider C79A A87C, for which the nonsense suppression is no more than 0.026. Next, G66A U76C C81U: no more than 0.026; C72G G88U: no more than 0.026; G66A G73A: 0.182. As for C68A C75A, the nonsense suppression is 0.0286. In the case of A74G C83G, the nonsense suppression is no more than 0.026. Next, C75G G85U: 1.12; C75G G85C: 0.191; C75A C79U: 1.21. Take C72U G78A: the nonsense suppression amounted to 0.0322.

Take U70C G78A: the nonsense suppression worked out at 0.0308.

Consider U76A C82U, for which the nonsense suppression was no more than 0.026. Next, C82U: 1.05; C79A G84C: no more than 0.026. Next, C77U C79A C83A: no more than 0.026.

With U76A G85U, the nonsense suppression stood at 0.0588. Next, U70C C75U: no more than 0.026; G73C U76A: no more than 0.026; U70C G86A: no more than 0.026.

For G67A G84U, the nonsense suppression amounted to 0.0504. Next, G66A C75U: 0.368; G66A C75A: 1.18; C81A A89C: no more than 0.026. In the case of G73A G88U, the nonsense suppression amounted to 0.0757. As for G73A G88A, the nonsense suppression came out at 0.0281. C75U: the nonsense suppression was determined as 0.972. Next, C75A: 0.996; C75G: 1.04. Next, C72G G78A: 0.0282; C81G A87G: 0.0415; C72A G85C: no more than 0.026. U76A C77A: the nonsense suppression is no more than 0.026. On to C77A C81U, for which the nonsense suppression is no more than 0.026. Next, C68U U70C: 0.0321; G73C C83A: no more than 0.026; C82A C83U: no more than 0.026. Regarding A74U G84C, the nonsense suppression was no more than 0.026. In the case of C68G G69A, the nonsense suppression was no more than 0.026. Regarding U70C A74G A87C, the nonsense suppression is no more than 0.026. As for G73A, the nonsense suppression worked out at 1.12.

In the case of C75U G85U, the nonsense suppression was 1.12. As for C75U G85A, the figure is 1.06. Consider G78A G84A, for which the nonsense suppression was found to be 0.459.

G78A G84U: the nonsense suppression was 0.0325. Next, C83U G86A: no more than 0.026; U76G C79G G88A: no more than 0.026.
